Assay results reported in ChEMBL document CHEMBL3792366, “Role of disulfide linkage in action of bis(dialkylaminethiocarbonyl)disulfides as potent double-Edged microbicidal spermicide: Design, synthesis and biology” (Eur J Med Chem, 2016).
In brackets after ≈: the same amount, converted by molar mass.

Tests used:
[1] = Spermicidal activity in human sperms assessed as motility measured within 30 secs by phase contrast microscopy; assay type: functional, Sperm
How it was run: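 Liquefied human semen (0.05 mL) was added to 0.25 mL test solution and vortexed 10 s at low speed. Motile sperm were scored visually under phase contrast in five fields within 30 s; assays in triplicate; MEC = minimum effective concentration.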

Sporothrix schenckii = test: Antifungal activity against Sporothrix schenckii after 48 hrs by broth microdilution method; assay type: functional
How it was run: (§1)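 NCCLS broth microdilution in RPMI 1640 buffered with MOPS; starting inoculum 1–5 × 10^3 CFU/mL; plates incubated at 35 °C; MIC read after 48 h.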

[2] = test system: Trichophyton mentagrophytes; test: Antifungal activity against Trichophyton mentagrophytes after 48 hrs by broth microdilution method; assay type: functional; how it was run: as §1
Cryptococcus neoformans = test: Antifungal activity against Cryptococcus neoformans after 48 hrs by broth microdilution method; assay type: functional; how it was run: as §1
Candida albicans = test: Antifungal activity against Candida albicans after 48 hrs by broth microdilution method; assay type: functional; how it was run: as §1
Candida parapsilosis = test: Antifungal activity against Candida parapsilosis ATCC 22019 after 48 hrs by broth microdilution method; assay type: functional; details: Lodderomyces parapsilosis, ATCC 22019, 48 h; how it was run: as §1
Trichomonas vaginalis [3] = test: Antitrichomonas activity against metronidazole-resistant trophozoite stage of Trichomonas vaginalis ATCC 50143 assessed as cell viability under anaerobic condition after 48 hrs by trypan blue exclusion assay; assay type: functional; details: ATCC 50143, 48 h
How it was run: (§2)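 Log-phase T. vaginalis grown in TYM with 10% FCS, vitamin mix and penicillin/streptomycin at 37 °C. Compounds were made as 100 µg/mL DMSO stocks and serially diluted in TYM down to 0.1 µg/mL; DMSO/TYM served as vehicle. Parasites were incubated anaerobically at 37 °C, and viability was checked by trypan blue exclusion from 3 to 48 h. MIC = lowest concentration killing all cells by 48 h; each test was repeated three times.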

Trichomonas vaginalis [4] = test: Antitrichomonas activity against trophozoite stage of Trichomonas vaginalis clinical isolate assessed as cell viability under anaerobic condition after 48 hrs by trypan blue exclusion assay; assay type: functional; how it was run: as §2

Row | Compound | MEC [1] [%] | MIC (Sporothrix schenckii) [µM] | MIC [2] [µM] | MIC (Cryptococcus neoformans) [µM] | MIC (Candida albicans) [µM] | MIC (Candida parapsilosis) [µM] | MIC (Trichomonas vaginalis [3]) [µM] | MIC (Trichomonas vaginalis [4]) [µM]
1 | CCCCCCSC(=S)N1CCN(CCCC)CC1 | >1 | – | – | – | – | – | – | –
2 | OC(Cn1cncn1)(Cn1cncn1)c1ccc(F)cc1F [FLUCONAZOLE] | – | 0.39 (≈ 0.119 µg/mL) | 0.39 (≈ 0.119 µg/mL) | 0.19 (≈ 0.0582 µg/mL) | 0.39 (≈ 0.119 µg/mL) | 0.39 (≈ 0.119 µg/mL) | – | –
3 | Fc1ccc(N2CCN(C(=S)SSC(=S)N3CCN(c4ccc(F)cc4)CC3)CC2)cc1 | >1 | 97.8 (≈ 49.9 µg/mL) | 97.8 (≈ 49.9 µg/mL) | > 97.8 | 97.8 (≈ 49.9 µg/mL) | > 97.8 | > 195 | > 195
4 | S=C(SCCN1CCCCC1)N1CCN(C(=S)SSC(=S)N2CCN(C(=S)SCCN3CCCCC3)CC2)CC1 | 0.5 | > 71.7 | > 71.7 | > 71.7 | > 71.7 | > 71.7 | > 143 | > 143
5 | CCCCN1CCN(C(=S)SCCC)CC1 | >1 | – | – | – | – | – | – | –
6 | N#CCCCN1CCN(C(=S)SCCSC(=S)N2CCN(CCCC#N)CC2)CC1 | 0.5 | – | – | – | – | – | – | –
7 | CCCCCCCCCCSC(=S)N1CCN(C(=S)SSC(=S)N2CCN(C(=S)SCCCCCCCCCC)CC2)CC1 | 1 | 66.2 (≈ 50 µg/mL) | > 66.2 | 33.1 (≈ 25 µg/mL) | 66.2 (≈ 50 µg/mL) | 66.2 (≈ 50 µg/mL) | > 132 | > 132
8 | CCCCSC(=S)N1CCN(C(=S)SSC(=S)N2CCN(C(=S)SCCCC)CC2)CC1 | >1 | 85.1 (≈ 50 µg/mL) | 42.5 (≈ 24.9 µg/mL) | 85.1 (≈ 50 µg/mL) | > 85.1 | 42.5 (≈ 24.9 µg/mL) | > 170 | > 170
9 | CS(=O)(=O)N1CCN(C(=S)SSC(=S)N2CCN(S(C)(=O)=O)CC2)CC1 | 1 | > 104 | 52.1 (≈ 24.9 µg/mL) | > 104 | 104 (≈ 49.8 µg/mL) | > 104 | > 208 | > 208
10 | S=C(SSC(=S)N(C1CCCCC1)C1CCCCC1)N(C1CCCCC1)C1CCCCC1 | >1 | 97.4 (≈ 50 µg/mL) | 97.4 (≈ 50 µg/mL) | 24.3 (≈ 12.5 µg/mL) | 48.7 (≈ 25 µg/mL) | > 97.4 | > 194 | > 194
11 | CN1CCN(C(=S)SCSC(=S)N2CCN(C)CC2)CC1 | 0.5 | – | – | – | – | – | – | –
12 | CCCCN1CCN(C(=S)SCSC(=S)N2CCN(CCCC)CC2)CC1 | 0.5 | – | – | – | – | – | – | –
13 | C=CCN1CCN(C(=S)SCSC(=S)N2CCN(CC=C)CC2)CC1 | 1 | – | – | – | – | – | – | –
14 | C=CCN1CCN(C(=S)SCCCSC(=S)N2CCN(CC=C)CC2)CC1 | 0.5 | – | – | – | – | – | – | –
15 | N#CCCCN1CCN(C(=S)SCCCSC(=S)N2CCN(CCCC#N)CC2)CC1 | 0.5 | – | – | – | – | – | – | –
16 | S=C(SSC(=S)N1CCN(c2ccccn2)CC1)N1CCN(c2ccccn2)CC1 | 1 | 104 (≈ 49.6 µg/mL) | 52.4 (≈ 25 µg/mL) | 104 (≈ 49.6 µg/mL) | > 104 | > 104 | > 209 | > 209
17 | N#CCCCN1CCN(C(=S)SCSC(=S)N2CCN(CCCC#N)CC2)CC1 | 0.5 | – | – | – | – | – | – | –
18 | COc1ccccc1N1CCN(C(=S)SSC(=S)N2CCN(c3ccccc3OC)CC2)CC1 | 1 | 46.7 (≈ 25 µg/mL) | 93.4 (≈ 50 µg/mL) | 23.3 (≈ 12.5 µg/mL) | 46.7 (≈ 25 µg/mL) | > 93.4 | > 186 | > 186
19 | S=C(SCc1ccccc1)N1CCN(C(=S)SSC(=S)N2CCN(C(=S)SCc3ccccc3)CC2)CC1 | >1 | > 76.3 | > 76.3 | > 76.3 | > 76.3 | > 76.3 | 95.4 (≈ 62.5 µg/mL) | 95.4 (≈ 62.5 µg/mL)
20 | CC(C)(C)OC(=O)N1CCN(C(=S)SSC(=S)N2CCN(C(=O)OC(C)(C)C)CC2)CC1 | >1 | > 91.7 | > 91.7 | > 91.7 | > 91.7 | > 91.7 | > 183 | > 183
21 | CCCCN1CCN(C(=S)SCCSC(=S)N2CCN(CCCC)CC2)CC1 | 0.5 | – | – | – | – | – | – | –
22 | CCCCCCCCN1CCN(C(=S)SSC(=S)N2CCN(CCCCCCCC)CC2)CC1 | 0.1 | 91.4 (≈ 50 µg/mL) | 91.4 (≈ 50 µg/mL) | 91.4 (≈ 50 µg/mL) | 91.4 (≈ 50 µg/mL) | 91.4 (≈ 50 µg/mL) | 182 (≈ 99.6 µg/mL) | 182 (≈ 99.6 µg/mL)
23 | CN1CCN(C(=S)SCCSC(=S)N2CCN(C)CC2)CC1 | 0.5 | – | – | – | – | – | – | –
